Source: PubChem BioAssay
Only some compounds are listed: those with a hit (about 2.4% of all), similar ones and a draw of the others.
SIAE inh: human SIAE inhibition, primary screen; AID 1053197; 0.69% of 370,000 active; inhibition, % at 9.66 µM; SIAE FP-Rh probe binding, fluorescence polarization; Q9HAT2;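 active = inhibition above a cutoff: mean of compounds within the control limits plus 3 SD of those, cut at about 17% in these data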;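 note: 0% = plate median of compound wells and 100% = probe without SIAE protein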
GSTO1 inh: GSTO1 inhibition, counter-screen for RBBP9 inhibitors. P78417. recombinant GSTO1, activity-based probe fluorescence polarization. inhibition, % at 5.96 µM. 1.1% of 300,000 active. AID 1974;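 active = inhibition above the campaign mean inhibition plus 3 SD, cut at about 35% in these data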;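 note: 0% = GSTO1-1 with DMSO and 100% = wells lacking GSTO1-1 enzyme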
Target sequence (P78417 whole entry, looked up): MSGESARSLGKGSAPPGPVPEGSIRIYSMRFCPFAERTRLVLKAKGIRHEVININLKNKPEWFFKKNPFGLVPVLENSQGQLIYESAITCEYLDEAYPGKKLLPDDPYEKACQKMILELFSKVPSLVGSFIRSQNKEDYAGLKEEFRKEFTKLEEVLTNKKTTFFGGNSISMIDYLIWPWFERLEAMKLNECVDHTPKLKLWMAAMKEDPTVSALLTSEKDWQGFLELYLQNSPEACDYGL
Apaf-1 inh: blocks human Apaf-1 apoptosome activity | O14727 | reconstituted apoptosome caspase-3 activity, DEVD-Rh110 fluorescence | inhibition, % at 20 µM | 0.71% of 330,000 active; active = inhibition of at least 40% at 20 µM;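 note: plate controls were DMSO wells for no effect and DEVD-CHO caspase inhibitor wells for full effect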
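System – cell-free apoptosome with Apaf-1, procaspase-3 and caspase-9 · Buffer or medium – pH 7.5 Hepes buffer with CHAPS, BSA, DTT · Also added – cytochrome c with DEVD-Rh110 · Times – 30 min compound preincubation, 50 min activation, room temperature · Technique – Rh110 fluorescence intensity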
TCR CD3 inh: human TCR-CD3 binding inhibition. 0.37% of 360,000 active. TAMRA-labeled TCR probe fluorescence, biochemical. inhibition, % at 9.4 µM;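 note: recombinant mutant TCR 2C K166C tagged with TAMRA read by polarization; 0% = receptor in buffer alone and 100% = receptor with positive control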
TDP2 absorb: blocks human TDP2 phosphodiesterase activity. O95551. recombinant TDP2, T5PNP hydrolysis, p-nitrophenol absorbance 415 nm. inhibition, % at 12.8 µM. 0.34% of 370,000 active;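 active = inhibition above the mean of all tested compounds plus 3 SD, set per campaign, cut at about 25% in these data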;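 note: 0% = DMSO with enzyme and 100% = buffer with substrate but no TDP2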
Target sequence (O95551 whole entry, looked up): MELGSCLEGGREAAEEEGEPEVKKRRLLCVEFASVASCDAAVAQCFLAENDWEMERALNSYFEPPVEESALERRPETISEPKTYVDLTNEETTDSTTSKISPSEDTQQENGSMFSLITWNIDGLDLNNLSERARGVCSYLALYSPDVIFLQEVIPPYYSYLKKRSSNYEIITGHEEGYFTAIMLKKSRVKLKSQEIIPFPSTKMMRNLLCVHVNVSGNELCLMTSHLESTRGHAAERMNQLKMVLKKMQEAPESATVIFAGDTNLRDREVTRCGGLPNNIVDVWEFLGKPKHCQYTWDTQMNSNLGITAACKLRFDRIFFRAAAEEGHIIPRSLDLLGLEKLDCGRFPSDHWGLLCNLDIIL
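System – recombinant human TDP2 · Quantity – TDP2 enzyme at 120 nM final · Doses – single concentration, 12.8 µM nominal, with 1% DMSO · Incubation – 2 h at 37 °C · Measured by – epi absorbance of p-nitrophenol freed from T5PNP by hydrolysis · Read-out – % inhibition relative to enzyme-containing and enzyme-free wells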
PAD4 inh: blocks human protein arginine deiminase 4 | Q9UM07 | recombinant PAD4, RCA probe fluorescence polarization | inhibition, % at 6.36 µM | 0.41% of 330,000 active | AID 485272;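 active = percent inhibition above a cutoff equal to the mean of all tested compounds plus 3 SD, cut at about 15% in these data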;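 note: 0% = PAD4 with RCA probe and DMSO and 100% = probe without PAD4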
BSA probe FL: interferes with TAMRA-BSA probe, flagging TCR-CD3 hits | inhibition, % at 9.4 µM | TAMRA-labeled BSA probe fluorescence counterscreen | 10% of 1,200 active | shares compounds with TCR CD3 inh; in the data active = inhibition above about 23%;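 note: 0% = buffer low control and 100% = reference high control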
TCR-CD3 inh conf: confirmation of human TCR-CD3 interaction inhibitors. shares compounds with TCR CD3 inh. 48% of 1,200 active. inhibition, % at 9.4 µM. AID 652036. TAMRA-labeled TCR probe fluorescence binding assay
* hit, by the source's call; · = not tested or not shown. Cut-off read from the data, not from the text of the source, unless noted: active = inhibition above about 19%; inactive = the rest.

SMILES | SIAE inh | GSTO1 inh | Apaf-1 inh | TCR CD3 inh | TDP2 absorb | PAD4 inh | BSA probe FL | TCR-CD3 inh conf
CC1CCCCN1C(=O)CSc1nnc(-c2ccccc2O)o1 (stereo not given) | 9 | 15 | 3 | 27* | -2 | 2 | 13 | 21*
C/C(=N\NC(=O)c1ccccc1O)C1CC1 | 0 | 20 | -10 | 25* | -2 | 4 | 41* | 23*
CCC(=O)NCCCCCCCCCNC(=O)CC | -1 | 2 | 9 | 6 | -7 | -7 | · | ·
COc1ccccc1C(=O)NCCC(=O)N1CCCC(C(F)(F)F)C1 (stereo not given) | -3 | 3 | -1 | 3 | 8 | 2 | · | ·
Cc1noc(NS(=O)(=O)c2ccc(NC(=O)COc3ccccc3)cc2)c1C | 5 | 1 | -1 | 1 | -4 | -5 | · | ·
CC(OC(=O)c1ccc(NC(=O)CC#N)cc1)C(=O)NC(=O)NC1CCCCC1 (stereo not given) | -35 | 0 | -4 | 20* | -1 | -9 | -1 | 1
CN(C)C(C(=O)Nc1cc(Cl)cc(Cl)c1)c1ccccc1 (stereo not given) | 1 | -3 | -1 | 135* | -3 | -3 | 3 | 0
CCCNC(=O)c1ccc(CN2CCc3ccccc3C2)cc1 | 1 | 2 | -8 | -5 | 5 | -3 | · | ·
Cc1nonc1NC(=O)CSc1nc(C23CC4CC(CC(C4)C2)C3)nc2ccccc12 | -7 | -1 | 17 | 20* | 5 | 0 | 4 | 9
N#CCSc1nnc(COc2cccc3ccccc23)n1-c1ccccc1 | -5 | -4 | 12 | -1 | -4 | -1 | · | ·
CC(=O)Oc1ccc(N(C(C)=O)S(=O)(=O)c2ccc(C)cc2C)c2ccccc12 | 2 | · | 6 | -2 | -8 | · | · | ·
COCCNC(=O)CSCc1nc(-c2ccc(SC)cc2)oc1C | -1 | -4 | 1 | 33* | 2 | 0 | 8 | 3
COc1cccc(CC(=O)N2CCN(C(=O)C(=O)c3ccc(OC)c(OC)c3)CC2)c1 | -1 | · | · | 5 | 11 | · | · | ·
Nc1ccc2c3c(cccc13)C(=O)N(c1ccccc1)C2=O | 10 | · | · | 28* | 17 | · | 43* | 34*
O=C(/C=C/c1cccs1)c1ccc(NC(=O)c2cccc(Br)c2)cc1 | -13 | -18 | 25 | 42* | -8 | -6 | 3 | 12
CCOc1cc(/C=N\NC(=O)c2ccc(NC(=O)C(C)(C)C)cc2)ccc1OC(=O)c1cccc(C)c1 | -32 | -15 | 1 | 62* | 6 | 1 | 36* | 82*
Nc1ncnc2c1CN(Cc1ccccc1)CC2 | 5 | · | · | 77* | -4 | · | 4 | 4
CC(C)(C)C(=O)Nc1ccc(C(=O)N/N=C/c2ccccc2OC(=O)c2ccc(Cl)cc2)cc1 | -63 | -4 | 5 | 26* | -26 | -1 | 25* | 43*
Cc1ccc2nc(-c3cccc(Br)c3)c(Cc3ccccc3)n2c1 | -10 | · | · | 114* | -10 | · | 0 | -1
CCN=C1S/C(=C\c2cn(CC(=O)NCCOC)c3ccccc23)C(=O)N1CC | 5 | 5 | 5 | -1 | 0 | -1 | · | ·
O=C(CN1C(=O)/C(=C/c2ccco2)SC1=S)NC1CCS(=O)(=O)C1 (stereo not given) | 6 | 23 | 11 | 22* | 16 | -6 | -7 | 1
CC(C)(Oc1ccc(Cl)cc1)C(=O)OCC(=O)Nc1ncc(Cl)cc1Cl | -6 | -3 | 12 | -5 | -19 | 2 | · | ·
Cc1cccc2c(=O)c(-c3ccc(Cl)cc3)c(NC(=O)c3ccco3)oc12 | -1 | -6 | -5 | -6 | -12 | 2 | · | ·
COC(=O)CCN(C(=O)c1ccc(N2CCCCC2)c([N+](=O)[O-])c1)c1ccccn1 | 11 | 2 | 2 | 77* | -3 | -4 | 1 | 2
CN(C)/C=C(\C#N)C(=O)N/N=C/c1ccc(Cl)cc1 | 4 | 0 | -9 | 8 | 2 | 1 | · | ·
SMILES | SIAE inh | GSTO1 inh | Apaf-1 inh | TCR CD3 inh | TDP2 absorb | PAD4 inh | BSA probe FL | TCR-CD3 inh conf
Cc1ccccc1S(=O)(=O)N1[C@@H](c2ccc(Br)cc2)C(C(=O)O)=CC[C@H]1c1ccc(Cl)cc1 | -15 | · | 13 | -4 | -11 | -3 | · | ·
O=C(COC(=O)CCCCCN=C1NS(=O)(=O)c2ccccc21)Nc1ccc(Cl)c(Cl)c1 | -119 | -25 | 0 | 19* | -3 | -5 | 7 | 10
CC(C)(C)C(=O)Nc1c2c(nn1-c1cccc(Cl)c1)CS(=O)(=O)C2 | -11 | -4 | -4 | 2 | 12 | -1 | · | ·
COCCCNC(=O)CC[C@H]1O[C@@H](n2cnc3c(NC(=O)c4ccccc4)ncnc32)[C@H](O)[C@@H]1O | 2 | · | · | 3 | -1 | · | · | ·
CC(=O)c1cccc(NC(=O)C(OC(=O)c2cccc(S(=O)(=O)N(C)c3ccccc3)c2)c2ccccc2)c1 (stereo not given) | -26 | -2 | 21 | 31* | 2 | -3 | 12 | 32*
O=C(NNC(=S)NC(=O)c1cccc([N+](=O)[O-])c1)c1ccc(Br)cc1 | 2 | -4 | 19 | 20* | -12 | -4 | -7 | 17
Cc1ccc(NC2=CC(=O)CC(c3ccco3)C2)c(N)c1 (stereo not given) | 5 | 4 | 2 | -8 | -15 | 2 | · | ·
O=C(NNC(=O)c1cc(Cl)ccc1O)c1ccc(NS(=O)(=O)c2cccs2)cc1 | 12 | 13 | 2 | 24* | -2 | -2 | -17 | 17
CN1c2ccccc2C(C)(C)[C@]12C=Cc1cc(O)ccc1O2 | -78 | 2 | 19 | -17 | 4 | -76 | · | ·
Cc1oc(-c2ccc(Cl)cc2)nc1CN1CCCC(C(=O)NCc2cccnc2)C1 (stereo not given) | -4 | -1 | 13 | 3 | 7 | -2 | · | ·
Nc1nonc1C(=O)N/N=C/c1cc(Br)ccc1O | -2 | -2 | 7 | 23* | -9 | -4 | -8 | 20*
Cc1cccc(/C=N/NC(=O)c2ccc3c(c2)OCCO3)c1O | 1 | -9 | 6 | 19* | -19 | 1 | -12 | 15
COc1ccc2cc(C#N)c(Cl)nc2c1 | 6 | 9 | -2 | 4 | -3 | -3 | · | ·
CC(=O)Oc1cc(C(=O)OCC(=O)N2CCc3ccccc3C2)cc(OC(C)=O)c1OC(C)=O | 12 | · | -7 | 45* | -8 | 3 | -18 | 15
O=C(NC(=S)NNC(=O)c1cccs1)c1ccccc1 | 5 | 4 | 2 | 22* | 6 | 6 | 1 | 25*
